Source: PubChem
PG9 binder: PG9 antibody binding by small molecule; 360,000 tested, 0.43% active; TR-FRET gp120-PG9 antibody binding; inhibition, % at 6.7 µM; AID 624416; in the data active means inhibition above about 8.5%
ABCB6 inh MLPCN: human ABCB6 transporter inhibition; K562-ABCB6 porphyrin accumulation, flow cytometry, 1 h; active compounds read low; fluorescence ratio to DMSO, % at 10 µM; 360,000 tested, 0.19% active; AID 602162;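 active means fluorescence ratio to DMSO below 75%, the collection mean minus 3 SD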;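 further: signal is porphyrin accumulated inside mitochondria; 100% equals median channel fluorescence of DMSO control wells; lower ratio means ABCB6 inhibition with less porphyrin fluorescence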
Target sequence (Q9NP58 whole entry, looked up): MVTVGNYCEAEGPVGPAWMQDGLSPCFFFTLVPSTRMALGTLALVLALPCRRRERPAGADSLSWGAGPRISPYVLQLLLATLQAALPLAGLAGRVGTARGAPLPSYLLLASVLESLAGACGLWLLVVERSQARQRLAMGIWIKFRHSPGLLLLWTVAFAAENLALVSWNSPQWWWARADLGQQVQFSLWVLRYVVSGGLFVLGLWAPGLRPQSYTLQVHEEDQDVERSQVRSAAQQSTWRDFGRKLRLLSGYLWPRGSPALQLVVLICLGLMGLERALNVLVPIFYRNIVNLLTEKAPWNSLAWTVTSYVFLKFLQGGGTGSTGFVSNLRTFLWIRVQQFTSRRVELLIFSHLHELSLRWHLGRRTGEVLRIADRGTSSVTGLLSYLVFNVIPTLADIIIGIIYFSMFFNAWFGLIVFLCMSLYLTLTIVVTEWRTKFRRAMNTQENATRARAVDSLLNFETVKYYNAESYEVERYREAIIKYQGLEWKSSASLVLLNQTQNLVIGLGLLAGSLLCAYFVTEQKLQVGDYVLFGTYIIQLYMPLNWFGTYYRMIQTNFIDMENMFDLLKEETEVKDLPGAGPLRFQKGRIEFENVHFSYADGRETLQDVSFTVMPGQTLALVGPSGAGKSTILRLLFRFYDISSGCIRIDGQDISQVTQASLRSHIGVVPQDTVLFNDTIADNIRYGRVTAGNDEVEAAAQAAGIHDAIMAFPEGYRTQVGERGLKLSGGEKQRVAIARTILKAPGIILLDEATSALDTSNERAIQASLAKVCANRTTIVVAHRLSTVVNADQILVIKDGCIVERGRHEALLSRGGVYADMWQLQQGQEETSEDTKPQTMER
Arr AP2 block: blocks beta-arrestin peptide binding to AP2 adaptin; inhibition, % at 10 µM; FITC-arrestin peptide / GST-AP2 beads, flow cytometry; AP2 beta2 appendage carries R879A mutation; 340,000 tested, 0.31% active;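 active means inhibition above a set limit, near 3 SD of compounds lacking own fluorescence, cut at about 54% in these data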;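 further: plate controls were DMSO wells for no effect and 5 µM unlabelled arrestin peptide for full effect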
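System: GST-tagged AP2 beta2-adaptin appendage (R879A) on 4 µm glutathione beads / Reagent: FITC-arrestin peptide, 50 nM / Detection: HyperCyt-sampled flow cytometry, FL1 channel, ex 488/em 535 nm / Timing: 12 min plus 1 h, RT / Buffer or medium: PBS plus Tween 20 (0.05%) and BSA (0.1%)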
hiPSC survival: increases survival of single human iPS cells | hiPSC single-cell survival, ATPlite luminescence; 100% = ROCK inhibitor wells, 0% = DMSO | survival enhancement, % at 20 µM | 360,000 tested, 0.044% active; in the data active means survival enhancement above about 18%;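 further: cells exposed to compounds for 16 hours before the ATP read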
PG9 bind confirm: PG9 antibody binding, confirmed; shares compounds with PG9 binder; TR-FRET PG9 antibody binding, biochemical; inhibition, % at 6.7 µM; 1,500 tested, 90% active; AID 651571; in the data active means inhibition above about 9%
PGV04 counter: PGV04 control antibody binding, counter-screen | shares compounds with PG9 binder | TR-FRET PGV04 antibody-gp120 binding, biochemical | inhibition, % at 6.7 µM | 1,500 tested, 95% active | AID 651604; in the data active means inhibition above about 9.5%
PG9 bind DR: PG9 antibody binding, dose response; shares compounds with PG9 binder; TR-FRET PG9 antibody-gp120 binding inhibition; IC50, µM; 95 tested, under 10 active; in the data active means IC50 below about 10 µM
PGV04 DR counter: PGV04 binding, dose response counter-screen; TR-FRET binding to control antibody PGV04; shares compounds with PG9 binder; IC50, µM; 95 tested, 20% active; AID 651937
PG126 binding DR: PG126 binding, dose response counter-screen; TR-FRET binding to antibody PG126, counterscreen; 95 tested, 20% active; IC50, µM; shares compounds with PG9 binder
Active calls of the source: *; / = not tested or not shown. Only some compounds are listed: those with a hit (about 0.89% of all), similar ones and a draw of the others. Unless noted, no stated cut-off is given here; in the data, active means IC50 below about 9 µM; inactive means the rest.

SMILES	PG9 binder	ABCB6 inh MLPCN	Arr AP2 block	hiPSC survival	PG9 bind confirm	PGV04 counter	others
NC(N)=NS(=O)(=O)c1ccc(NC(=S)NC(=O)c2ccc3c(c2)OCO3)cc1	9.5*	95	-9	3	15*	22*
O=C(Cn1c(=O)c2cccn2c2ccccc21)NCc1cccc(F)c1	1	101	20	-1	/	/
COc1ccccc1CCn1cnc(-c2ccccc2F)c1CC(C)C	1	/	/	/	/	/
CC1=NOC(=O)/C1=C\c1ccc(-c2ccccc2Br)o1	14*	99	-8	-1	30*	54*
Cc1cccc(C)c1NC(=O)Cn1nc(-c2ccc(Cl)s2)ccc1=O	11*	99	3	0	7	9
O=C(CCCNS(=O)(=O)c1ccc(F)cc1)Nc1ccc(F)cc1	-2	99	-3	-1	/	/
CC1(C(=O)NS(=O)(=O)c2ccccc2Cl)CCN1C(=O)Cc1ccccc1 (stereo not given)	-1	99	/	2	/	/
COc1ccc(O)c(/C=C(\C#N)C(=O)Nc2cccnc2)c1	24*	92	8	-1	13*	16*
Cc1ccc([N+](=O)[O-])cc1NC(=O)c1ccc2c(c1)OCO2	-2	101	-2	-1	/	/
COc1ccccc1S(=O)(=O)N(C)C[C@H]1Oc2cc(Br)ccc2S(=O)(=O)N([C@H](C)CO)C[C@H]1C	1	/	/	/	/	/
N#Cc1c(N2CCCCC2)nc(N)c2c(N)nc3c(c12)CC(CCl)O3 (stereo not given)	21*	101	1	0	23*	35*
Cc1cc2oc(=O)cc(COC(=O)c3n[nH]c4ccccc34)c2cc1C	5	82	17	3	/	/
Cc1cc(C)c2nc(SCC(=O)N3CC(=O)Nc4ccccc43)c(C#N)cc2c1	13*	97	3	-1	11*	24*
O=C1C2C3c4ccccc4C(c4ccccc43)C2C(=O)N1c1cccc2cccnc12 (stereo not given)	10*	95	-2	1	5	7
COC(=O)c1c(NC(=O)CCCC(=O)O)sc(C)c1C	1	102	-3	0	/	/
CCn1c(=O)c(C(=O)Nc2ccccc2S(N)(=O)=O)c(O)c2ccccc21	15*	91	28	0	7	14*
CSc1cccc(NC(=O)CCCn2c(=O)c3cccn3c3cccnc32)c1	12*	99	-4	0	14*	20*
Clc1cccc(CN2CCN(c3ncccn3)CC2)c1Cl	1	94	2	-1	/	/
CC(Sc1ccc2ccccc2n1)C(=O)O (stereo not given)	50*	88	12	0	53*	59*
CCCCCNC(=O)C(c1ccncc1)n1c(=O)c(-c2ccco2)nc2ccccc21 (stereo not given)	9.1*	/	/	/	4	5
CCC1Cc2c(nc(N)c3c(N)nc(N4CCOCC4)c(C#N)c23)O1 (stereo not given)	-1	96	-8	-1	/	/
O=C(CCSc1nnc2ccc3ccccc3n12)Nc1ccc(F)cc1	23*	101	3	2	7	21*
Cc1cc(C)c2nc(-c3ccccn3)cc(C(=O)Nn3cnnc3)c2c1	0	101	-10	-1	/	/
CC(C)[C@H](NC(=O)c1ccc(Cl)c(Cl)c1)C(=O)N1CCC[C@H]1C(=O)NCCc1ccccc1Cl	-3	/	/	/	/	/
Cc1ccc(CNC(=O)c2cc3c(s2)CN(Cc2ccccc2)C3)cc1	18*	93	11	1	20*	21*
SMILES	PG9 binder	ABCB6 inh MLPCN	Arr AP2 block	hiPSC survival	PG9 bind confirm	PGV04 counter	others
Cc1ccc(-n2c(SCC(=O)NCC3CCCO3)nc3ccccc3c2=O)cc1C (stereo not given)	0	104	-8	0	/	/
CC(C)(C)NC(=O)C1Cc2ccccc2CN1C(=O)Nc1cccc(Cl)c1 (stereo not given)	-1	91	18	10	/	/
Cc1ccc(-c2csc(N=C(N)N)n2)cc1	-1	91	-21	0	/	/
CCOc1ccc(Nc2nc3ccccc3c(=O)s2)cc1	17*	97	4	0	18*	20*
Cc1ccccc1C(=O)N(C)[C@H]1C[C@H]2c3[nH]c4c(-c5ccccc5)cccc4c3CCN2C(=O)[C@H]1[C@H](C)O	1	/	/	/	/	/
COc1ccc(CC(=O)OCc2cc3ccc(C)cc3[nH]c2=O)cc1	17*	97	-5	-1	18*	30*
Cc1sc2nc(SCC(=O)NCc3ccco3)n(CCc3ccccc3)c(=O)c2c1C	28*	91	-1	-2	30*	34*
Cc1sc2ncnc(SCC(=O)NC(=O)c3cccn3C)c2c1C	53*	95	8	-1	55*	66*
Cc1ccc(-c2cc(C(=O)NCc3cnn(C)c3C)c3cc(Br)ccc3n2)cc1	-8	92	-1	-2	/	/
CCN(CC)CCCNC(=O)c1cc2cc(Cl)ccc2nc1N	0	/	/	/	/	/
CCOC(=O)CSc1nc2cc3c(cc2cc1C#N)OCCO3	3	96	7	1	/	/
COc1ccc2c3c(cccc13)OC2=O	-2	97	20	0	/	/
NS(=O)(=O)c1ccc(CCNC(=O)c2ccc(-c3ccccc3)cc2)cc1	12*	99	-7	0	21*	14*	PG9 bind DR=>67;PGV04 DR counter=>67;PG126 binding DR=>67
COc1cccc2cc(C(=O)C3=C(O)C(=O)N(CCN4CCOCC4)C3c3cccc(Cl)c3)oc12 (stereo not given)	18*	101	12	0	27*	38*
COc1ccc(CCN(Cc2ccccn2)C(=S)Nc2cccc(SC)c2)cc1OC	0	96	-12	0	/	/
Cc1nc2ccc(Br)cc2c(-c2ccccc2)c1C(=O)O	55*	98	4	1	65*	77*
COc1ccc(CNC(=O)CN(C(=O)c2snc(C(N)=O)c2N)c2ccc(F)cc2)cc1	-2	101	-3	1	/	/
COC(=O)c1sc(NC(=O)C2CCCCC2C(=O)O)c(C(=O)OC)c1C (stereo not given)	13*	101	-9	0	18*	23*
CCOC(=O)c1nn(-c2ccc(Cl)cc2)c2nc(-c3ccc(C)cc3)c(C#N)c(=O)n12	0	101	-1	1	/	/
Cc1ccc(NC(=O)Cn2cc(S(=O)(=O)c3ccccc3)c(=O)c3cc(F)ccc32)cc1	4	95	8	-1	/	/
